Measurements published in ChEMBL document CHEMBL4387709, “Discovery of Quinoline Analogues as Potent Antivirals against Enterovirus D68 (EV-D68)” (J Med Chem, 2019).
pEC50: −log10 of the molar value.

Columns and labels:
enterovirus D68 = assay: Antiviral activity against Enterovirus D68 US/KY/14-18953 infected in human RD cells assessed as inhibition of virus-induced cytopathic effect incubated for 5 mins under shaking condition and measured after 3 days by neutral red dye-based photometric method; type: functional, organism-based; conditions: Enterovirus D, US/KY/14-18953, RD
Summary of the method: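 RD cells seeded one day ahead to ~90% confluence, PBS (Mg/Ca) wash, infected at ~MOI 0.01 with EV-D68 in DMEM/2% FBS/30 mM MgCl2 at 33 °C, 5% CO2. Compounds and 1% P/S added after 1 h. Plates shaken ~5 min, held 3 days, viable cells stained with neutral red (66 µg/ml), A540 read. EC50 from dose-response fits, triplicates.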

RD = assay: Cytotoxicity against human RD cells after 3 days by neutral red dye-based photometric method; type: cell-based; conditions: rd, 72 h
[1] = Selectivity index, ratio of CC50 for human RD cells to EC50 for Enterovirus D68 US/KY/14-18953 infected in human RD cells; type: toxicity, cell-based; conditions: read-out: Ratio CC50/EC50

Row | SMILES | pEC50 (enterovirus D68) | CC50 (RD) | selectivity ratio [1]
1 | CC(C)Oc1cc(C(=O)NCCN2CCCC2)c2ccccc2n1 | 5.77 | 36.9 µM | 21.7
2 | CCN(CC)CCNC(=O)c1cc(-c2ccccc2)nc2ccc(Cl)cc12 | 5.72 | 13.5 µM | 7.1
3 | CCN(CC)CCNC(=O)c1cc(-c2cnc(OC)nc2)nc2ccccc12 | 4.06 | 174 µM | 2
4 | CCN(CC)CCCNC(=O)c1cc(-c2ccccc2)nc2ccccc12 | 5.02 | 45.4 µM | 4.7
5 | CC(C)Oc1cc(C(=O)NCCN2CCOCC2)c2ccccc2n1 | 4.76 | > 250 µM | > 14.3
6 | CCN(CC)CCNC(=O)c1cc(OCc2ccccc2)nc2ccccc12 | 5.96 | 13.5 µM | 12.3
7 | CCCOc1cc(C(=O)NCCN(CC)CC)c2ccccc2n1 | 5.31 | 46.7 µM | 9.5
8 | Cc1ccc2c(c1)c1c3n2CCNC3CCC1 (centres undefined) | 5.08 | 19 µM | –
9 | COc1ccc2nc(-c3ccccc3)cc(C(=O)NCCN(C)C)c2c1 | 5.09 | 31.8 µM | 3.9
10 | CN(C)CCCNC(=O)c1cc(-c2ccccc2)nc2ccccc12 | 5.46 | 44.9 µM | 12.8
11 | CCN(CC)CCNC(=O)c1cc(-c2ccc(-c3ccccc3)cc2)nc2ccccc12 | < 5.00 | 9.8 µM | –
12 | O=C(NCCCn1ccnc1)c1cc(-c2cccs2)nc2ccccc12 | 5.05 | 55.7 µM | 6.3
13 | N=C(N)NC(=O)c1cc(-c2ccccc2)nc2ccccc12 | 4.46 | > 250 µM | > 7.2
14 | CCN(CC)CCNC(=O)c1cc(-c2ccc(Cl)s2)nc2ccccc12 | 6.10 | 6.1 µM | 7.6
15 | CC(C)Oc1cc(C(=O)N2CCN(C)CC2)c2ccccc2n1 | < 4.00 | > 300 µM | –
16 | NNC(=O)c1cc(-c2cccs2)nc2ccccc12 | 4.92 | > 100 µM | > 8.4
17 | CN(C)CCNC(=O)c1cc(-c2ccccc2)nc2ccc(Cl)cc12 | 5.92 | 14.3 µM | 11.9
18 | CCN(CC)CCNC(=O)c1cc(-c2ccc3c(c2)OCCO3)nc2ccccc12 | 5.05 | 49.9 µM | 5.5
19 | CC(C)Oc1cc(C(=O)NCCCN(C)C)c2ccccc2n1 | 4.94 | 122 µM | 10.7

Row | SMILES | pEC50 (enterovirus D68) | CC50 (RD) | selectivity ratio [1]
20 | CCN(CC)CCNC(=O)c1cc(-c2ccc(COC)cc2)nc2ccccc12 | 4.76 | 46.6 µM | 2.7
21 | CCN(CC)CCNC(=O)c1cc(/C=C/c2ccccc2)nc2ccccc12 | 6.10 | 11.5 µM | 14.4
22 | CCN(CC)CCNC(=O)c1cc(-c2ccc(OC)cc2)nc2ccccc12 | 5.62 | 31.6 µM | 13.2
23 | CCN(CC)CCNC(=O)c1cc(-c2ccccc2)nc2ccccc12 | 6.10 | 45.1 µM | 56.4
24 | CN(C)CCNC(=O)c1cc(-c2ccccc2)nc2ccc(F)cc12 | 6.22 | 38.8 µM | 64.7
25 | CCN(CC)CCNC(=O)c1cc(-c2ccccc2)nc2ccc(OC)cc12 | 4.91 | 27.5 µM | 2.2
26 | CCOCCOc1cc(C(=O)NCCN(CC)CC)c2ccccc2n1 | 4.91 | 144 µM | 11.8
27 | CCC(CC)Oc1cc(C(=O)NCCN(CC)CC)c2ccccc2n1 | < 5.00 | 9.5 µM | –
28 | CCN(CC)CCNC(=O)c1cc(-c2ccsc2)nc2ccccc12 | 6.00 | 46.9 µM | 46.9
29 | CCN(CC)CCNC(=O)c1cc(-c2ccccc2OC)nc2ccccc12 | 4.86 | 75.9 µM | 5.5
30 | CCN(CC)CCNC(=O)c1cc(-c2ccc3c(c2)CCO3)nc2ccccc12 | 5.80 | 29.5 µM | 18.4
31 | CC(C)Oc1cc(C(=O)NCCN)c2ccccc2n1 | 5.46 | 149 µM | 42.5
32 | CC(C)Oc1cc(C(=O)NC2CCN(C)CC2)c2ccccc2n1 | 4.75 | 101 µM | 5.7
33 | CCN(CC)CCNC(=O)c1cc(OCC(F)(F)F)nc2ccccc12 | 5.46 | 33.1 µM | 9.5
34 | CCN(CC)CCNC(=O)c1cc(OC)nc2ccccc12 | 4.28 | > 250 µM | > 4.8
35 | CCN(CC)CCNC(=O)c1cc(-c2ccncc2)nc2ccccc12 | 5.18 | 174 µM | 26.3
36 | CC(C)Oc1cc(C(=O)NCCN(C)C)c2ccccc2n1 | 5.77 | 38.5 µM | 22.6
37 | CCN(CC)CCNC(=O)c1cc(-c2ccccc2)nc2ccc(F)cc12 | 5.89 | 24.9 µM | 19.2
38 | CN(C)c1ccc(NC(=O)c2cc(-c3ccccc3)nc3ccccc23)cc1 | < 4.00 | > 350 µM | > 3.5

Row | SMILES | pEC50 (enterovirus D68) | CC50 (RD) | selectivity ratio [1]
39 | CCC(C)Oc1cc(C(=O)NCCN(CC)CC)c2ccccc2n1 (centres undefined) | 5.55 | 15.7 µM | 5.6
40 | CCOc1cc(C(=O)NCCN(CC)CC)c2ccccc2n1 | 5.23 | 165 µM | 27.9
41 | CCN(CC)CCNC(=O)c1cc(-c2cnc(N(C)C)nc2)nc2ccccc12 | 4.61 | 74.2 µM | 3
42 | CC(C)Oc1cc(C(=O)NCCN2CCN(C)CC2)c2ccccc2n1 | 4.59 | 88.8 µM | 3.4
43 | CCN(CC)CCNC(=O)c1cc(-c2cccc(OC)c2)nc2ccccc12 | 5.80 | 36.5 µM | 22.8
44 | O=C(NCCN1CCCC1)c1cc(-c2ccccc2)nc2ccccc12 | 6.40 | 46.7 µM | 117
45 | CCN(CC)CCNC(=O)c1cc(-c2c(C)noc2C)nc2ccccc12 | < 4.30 | 129 µM | –
46 | NNC(=O)c1cc(-c2ccccc2)nc2ccccc12 | 4.00 | > 300 µM | > 3
47 | CCN(CC)CCNC(=O)c1cc(OCC2CC2)nc2ccccc12 | 5.15 | 38.5 µM | 5.4
48 | CCN(CC)CCNC(=O)c1cc(-c2ccnn2C)nc2ccccc12 | 4.44 | 133 µM | 3.7
49 | CCN(CC)CCNC(=O)c1cc(-c2ccn[nH]2)nc2ccccc12 | 4.71 | 132 µM | 6.8
50 | CCN(CC)CCNC(=O)c1cc(OC2CCCC2)nc2ccccc12 | 5.17 | 11.7 µM | 1.7
51 | CCN(CC)CCNC(=O)c1cc(-c2cccs2)nc2ccccc12 | 6.22 | 37.4 µM | 62.3
52 | CCN(CC)CCNC(=O)c1cc(-c2cnn(C)c2)nc2ccccc12 | < 4.00 | 251 µM | –
53 | CN(C)CCCNC(=O)c1cc(-c2cccs2)nc2ccccc12 | 6.15 | 40.5 µM | 57.9
54 | CCN(CC)CCNC(=O)c1cc(-c2ccc(CN3CCOCC3)cc2)nc2ccccc12 | < 4.10 | 79.2 µM | –
55 | CCN(CC)CCNC(=O)c1cc(OC(C)C)nc2ccccc12 | 5.60 | 111 µM | 44.5
56 | O=C(NC1CN2CCC1CC2)c1cc(-c2ccccc2)nc2ccccc12 (centres undefined) | 5.46 | 46.5 µM | 13.3
57 | CCN(CC)CCNC(=O)c1cc(-c2ccoc2)nc2ccccc12 | 5.82 | 122 µM | 81.7
